Data set [1] deals with T1, Neuropeptide Y receptor type 5 (Homo sapiens, UniProt Q15761).
T1 sequence (Q15761 whole entry): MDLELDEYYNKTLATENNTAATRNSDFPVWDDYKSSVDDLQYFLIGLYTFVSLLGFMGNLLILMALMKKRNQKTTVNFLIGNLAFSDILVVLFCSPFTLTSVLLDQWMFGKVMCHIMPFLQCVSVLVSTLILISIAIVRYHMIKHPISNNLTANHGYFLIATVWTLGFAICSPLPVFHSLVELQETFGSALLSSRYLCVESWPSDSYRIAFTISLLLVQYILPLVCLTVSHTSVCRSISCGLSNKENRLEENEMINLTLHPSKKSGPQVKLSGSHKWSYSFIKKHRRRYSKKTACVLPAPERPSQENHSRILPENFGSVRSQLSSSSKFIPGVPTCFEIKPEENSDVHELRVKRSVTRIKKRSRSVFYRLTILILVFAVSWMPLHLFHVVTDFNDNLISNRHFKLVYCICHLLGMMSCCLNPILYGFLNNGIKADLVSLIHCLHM
Kind of data set: Inhibition of [125I]PYY binding to human recombinant Neuropeptide Y receptor type 5 in LMtk-cells. The essentials: (§1)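 Radioligand displacement used [125I]PYY on human recombinant Y5 receptors expressed in LMtk- cells. Values are mean ± SE, n = 3.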

The target in data set [2] is T1, Neuropeptide Y receptor type 5. The data set is described as follows: Inhibition of [125I]PYY binding human recombinant Neuropeptide Y receptor type 5 in LMtk-cells. The essentials: as §1
The target is the same in data set [3]. Kind of data set: Antagonistic activity of compound was determined by its ability to inhibit NPY induced [Ca2+]i increases in CHO cells which expressed the recombinant human Neuropeptide Y receptor type 5. The class given is functional, cell-based. A digest of the protocol:
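Human recombinant Y5 receptor co-expressed with Gqi5 in CHO cells. Cells were stimulated with 100 nM NPY and inhibition of the intracellular Ca2+ rise was measured. IC50 is given as mean ± SE, n = 3.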

A short description of data set [4]: Bioavailability was determined for compound in SD rats when administered perorally at 10 mg/kg. As to conditions: Sprague-Dawley, rat, in vivo, po, read-out: Fmean. The class given is ADME, organism-based. A digest of the protocol: (§2)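 Pharmacokinetics in SD rats: intravenous dose 1 mg/kg and oral dose 10 mg/kg. Parameters derived from plasma levels were t1/2, Vdss and CLtot (iv), and t1/2, Tmax, Cmax and F (po).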

A short description of data set [5]: Volume of distribution was determined in SD rats when administered intravenously, at 1 mg/kg compound dosage. The class given is ADME, organism-based. Further details: dose 1 mg/kg, route intravenous. As to conditions: Sprague-Dawley, rat, in vivo, iv, read-out: Vdss. The essentials:
as §2

A short description of data set [6]: Half life (10 mg/kg) was determined in SD rats when administered perorally. As to conditions: Sprague-Dawley, rat, in vivo, po. The class given is ADME, organism-based. The essentials: as §2
A short description of data set [7]: Half life (1 mg/kg) was determined in SD rats when administered intravenously. The class given is ADME, organism-based. As to conditions: Sprague-Dawley, rat, in vivo, iv. A digest of the protocol: as §2
A short description of data set [8]: Total body clearance was determined in SD rats when administered intravenously, at 1 mg/kg compound dosage. The note with it: Sprague-Dawley, rat, in vivo, iv, read-out: CLtotal. Further details: dose 1 mg/kg, route intravenous. The class given is ADME, organism-based. A digest of the protocol:
as §2

In the next data set the test system is Rattus norvegicus. Kind of data set: Peak plasma concentration was determined for compound in SD rats when administered perorally at 10 mg/kg. The class given is ADME, organism-based. Further details: dose 10 mg/kg, route oral. The note with it: in vivo, po. The essentials: as §2
Data set [9] can be described thus: Time required for peak plasma concentration was determined for compound in SD rats when administered perorally at 10 mg/kg. The note with it: Sprague-Dawley, rat, po. Further details: dose 10 mg/kg, route oral. The class given is ADME, organism-based. The essentials:
as §2

Data set [10] in a line: The concentration in brain was determined in SD rats at 2 hr after peroral administration of 10 mg/kg. The note with it: Sprague-Dawley, rat, po. The class given is ADME, organism-based. Further details: dose 10 mg/kg, route oral.

We go through 24 compounds from ChEMBL document CHEMBL1145971, “Design and synthesis of the potent, orally available, brain-penetrable arylpyrazole class of neuropeptide Y5 receptor antagonists” (J Med Chem, 2003).

Consider `O=C(Nc1cc(-c2ccccc2Cl)n[nH]1)C1Cc2ccccc2C1`, for which the Ki – broadly, a measure of affinity in units of concentration, obtained from inhibition or displacement – in data set [1] was determined as 450 nM.

For the compound `O=C(Nc1cc(-c2ccc(Cl)cc2)n[nH]1)c1cccc2ccccc12`, the IC50 (commonly the concentration at which inhibition is half-maximal) in [2] was > 1000 nM.

On to `O=C(Cc1ccc2ccccc2c1)Nc1cc(-c2ccc(Cl)cc2)n[nH]1`, for which the half-inhibitory concentration (IC50) in [2] stood at 47 nM.

As to `Cc1ccc(-c2cc(NC(=O)C3Cc4ccccc4C3)[nH]n2)cc1`, the Ki in [1] was found to be 80 nM.

With `O=C(Nc1cc(-c2cccc(Cl)c2)n[nH]1)C1Cc2ccccc2C1`, in data set [1], the inhibitory constant (Ki) was found to be 120 nM.

`COc1ccc(-c2cc(NC(=O)C3Cc4ccccc4C3)[nH]n2)cc1`: the Ki in data set [1] is 62 nM.

As for `O=C(Nc1cc(-c2ccc(Cl)cc2)n[nH]1)c1ccccc1`, in data set [2], the half-maximal inhibitory concentration (IC50) was > 1000 nM.

For `O=C(CCCc1ccccc1)Nc1cc(-c2ccc(Cl)cc2)n[nH]1`, the IC50 in data set [2] came out at 443 nM.

For the compound `COc1ccc(-c2cc(NC(=O)C3Cc4ccccc4C3)[nH]n2)cc1OC`, the Ki in data set [1] amounted to 33 nM.

Take `O=C(Cc1cccc2ccccc12)Nc1cc(-c2ccc(Cl)cc2)n[nH]1`: the IC50 in data set [2] amounted to 317 nM.

With `CC(C)Oc1ccc(-c2cc(NC(=O)C3Cc4ccccc4C3)[nH]n2)cc1`, the Ki in data set [1] worked out at 92 nM.

For `O=C(Nc1cc(-c2ccccc2)[nH]n1)C1Cc2ccccc2C1`, in data set [1], the Ki amounted to 260 nM.

As for `O=C(O)CCc1cccc(CC(=O)Nc2cc(-c3ccc(Cl)cc3)n[nH]2)c1`, the Ki in data set [1] was 16 nM. Besides, the IC50 in data set [2] stood at 16.3 nM.

Regarding `COc1ccc(-c2cc(NC(=O)Cc3ccc4ccccc4c3)[nH]n2)cc1OC`, the Ki in data set [1] turned out to be 8.3 nM.

Turning to `O=C(CCc1ccccc1)Nc1cc(-c2ccc(Cl)cc2)n[nH]1`, the IC50 in data set [2] is > 1000 nM.

For the compound `O=C(Cc1ccccc1)Nc1cc(-c2ccc(Cl)cc2)n[nH]1`, the IC50 in data set [2] was found to be 803 nM.

Regarding `O=C(Nc1cc(-c2ccc(Cl)cc2)n[nH]1)c1ccc(-c2ccccc2)cc1`, the IC50 in data set [2] was > 1000 nM.

For `O=C(Nc1cc(-c2ccc(Cl)cc2)n[nH]1)c1ccc2ccccc2c1`, the IC50 in data set [2] is > 1000 nM.

For the compound `O=C(Nc1cc(-c2ccc(Cl)cc2)n[nH]1)C1Cc2ccccc2C1`, the Ki in data set [1] was found to be 59 nM.

Take `COc1ccc(-c2cc(NC(=O)C3Cc4ccc5ccccc5c4C3)[nH]n2)cc1OC` (racemic): the Ki in data set [1] came out at 2.8 nM.

`O=C(Nc1cc(-c2ccncc2)[nH]n1)C1Cc2ccc3ccccc3c2C1` (racemic): in data set [1], the Ki was 10 nM.

With `CCc1cc(-c2cc(NC(=O)C3Cc4ccc5ccccc5c4C3)[nH]n2)ccn1` (racemic), the inhibitory constant (Ki) in data set [1] was found to be 7.3 nM.

Turning to `CCc1cc(-c2cc(NC(=O)C3Cc4ccc5ccccc5c4C3)[nH]n2)ccn1` (stereo in doubt; (+)-7), the inhibition constant Ki in [1] worked out at 25 nM. In data set [3], the IC50 was 28 nM.

For `CCc1cc(-c2cc(NC(=O)C3Cc4ccc5ccccc5c4C3)[nH]n2)ccn1` (stereo in doubt; (-)-7), the bioavailability in data set [4] was 70%. The Vd in data set [5] stood at 0.62 L/kg. The half-life – broadly, the time in which the quantity being followed falls by half – in data set [6] is 1.9 h; in data set [7] it was 0.88 h. Further, the clearance in data set [8] was 9.52 mL/min/kg. For the same compound, the Cmax (in general, the highest concentration seen after dosing) in the data set on Rattus norvegicus stood at 5000 nM. Moreover, the Tmax (as a rule, the time at which the peak concentration occurs) in data set [9] was 2 h. The concentration at 2 h in data set [10] turned out to be 450 nM. In addition, the inhibitory constant (Ki) in data set [1] is 3.5 nM. The IC50 in data set [3] came to 14 nM.
